{"source": "ChEMBL document CHEMBL2346560", "about": "“Structure and function of a potent lipopolysaccharide-binding antimicrobial and anti-inflammatory peptide” (J Med Chem, 2013)", "key": {"[1]": {"test_system": "Staphylococcus aureus", "assay": "Antibacterial activity against Staphylococcus aureus ATCC 2592 treated with NaCl after 16 hrs by broth dilution method", "format": "functional", "conditions": "ATCC 2592, 16 h", "in_short": "(§1)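 Salt sensitivity of the MIC. Peptide was tested in water, NaCl, CaCl2, MgCl2 or PBS (Na2HPO4-NaH2PO4, pH 7.4), with every salt at 150 mM. Values are means of three independent experiments, each run in duplicate.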"}, "[2]": {"test_system": "RAW264.7", "assay": "Antiinflammatory activity in mouse RAW264.7 cells assessed as inhibition of LPS-induced NFkappaB translocation from cytoplasm to nucleus at 20 ug/mL preincubated for 1 hr prior to LPS-challenge measured after 3 hrs by Western blotting analysis relative to LPS-treated control", "format": "functional", "in_short": "(§2)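 RAW 264.7 cells (1 × 10^6/well) were serum-starved in RPMI-1640 for 16 h. They were pretreated with peptide (0, 5, 10, 20 µg/mL) for 1 h, then given LPS (E. coli 055:B5, 0 or 100 ng/mL) for 3 h. Cells were washed in ice-cold PBS, and cytoplasmic or nuclear fractions were blotted for TLR4, JNK, NF-κB p65 and β-actin. Control was LPS alone.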"}, "[3]": {"test_system": "Bacillus subtilis", "assay": "Antibacterial activity against Bacillus subtilis 6633 treated with CaCl2 after 16 hrs by broth dilution method", "format": "functional", "conditions": "Bacillus subtilis, 6633, 16 h", "in_short": "as §1"}, "[4]": {"test_system": "Escherichia coli", "assay": "Antibacterial activity against Escherichia coli 08A852 assessed as plasma membrane rupture after 30 mins by scanning electron microscopic analysis", "format": "functional, organism-based", "in_short": "(§3)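 E. coli (about 2 × 10^7 CFU/mL) was exposed to peptide at 1 × MIC, 37 °C, 30 min, beside an untreated control. Cells were pelleted, fixed in 2.5% buffered glutaraldehyde (4 °C, 2 h), post-fixed in 1% osmium tetroxide (2 h), dehydrated through graded ethanol, frozen in tert-butyl alcohol and vacuum-dried, then imaged by SEM.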"}, "[5]": {"test_system": "Pseudomonas aeruginosa", "assay": "Antibacterial activity against Pseudomonas aeruginosa ATCC 27853 treated with MgCl2 after 16 hrs by broth dilution method", "format": "functional", "conditions": "ATCC 27853, 16 h", "in_short": "as §1"}, "[6]": {"test_system": "RAW264.7", "assay": "Antiinflammatory activity in mouse RAW264.7 cells assessed as inhibition of LPS-induced JNK1 expression preincubated for 1 hr prior to LPS-challenge measured after 3 hrs by Western blotting analysis", "format": "functional, cell-based", "in_short": "as §2"}, "[7]": {"assay": "Toxicity in human RBC assessed as induction of hemolysis at 25 ug/mL after 30 mins relative to control", "format": "cell-based, Erythrocyte", "conditions": "red blood cells (RBC), read-out: Activity", "in_short": "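Human red blood cells incubated with peptide. Hemoglobin release read as absorbance at 540 nm and expressed against 1% Triton X-100 as positive control.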"}, "[8]": {"test_system": "Escherichia coli", "assay": "Bactericidal activity against Escherichia coli ATCC 25922 at MIC after 60 mins by colony counting assay (reference value: 296 CFU)", "format": "functional"}, "[9]": {"test_system": "Pseudomonas aeruginosa", "assay": "Antibacterial activity against Pseudomonas aeruginosa ATCC 27853 treated with CaCl2 after 16 hrs by broth dilution method", "format": "functional", "conditions": "ATCC 27853, 16 h", "in_short": "as §1"}, "[10]": {"test_system": "RAW264.7", "assay": "Antiinflammatory activity in mouse RAW264.7 cells assessed as inhibition of LPS-induced JNK2 expression at 10 to 20 ug/mL preincubated for 1 hr prior to LPS-challenge measured after 3 hrs by Western blotting analysis", "format": "functional, cell-based", "in_short": "as §2"}, "[11]": {"test_system": "Escherichia coli", "assay": "Bactericidal activity against Escherichia coli ATCC 25922 at 10 times MIC after 5 mins by colony counting assay (reference value: 47.7 CFU)", "format": "functional"}, "[12]": {"test_system": "Escherichia coli", "assay": "Bactericidal activity against Escherichia coli ATCC 25922 at MIC after 20 mins by colony counting assay (reference value: 79.3 CFU)", "format": "functional"}, "[13]": {"test_system": "Escherichia coli", "assay": "Bactericidal activity against Escherichia coli ATCC 25922 at 10 times MIC after 10 mins by colony counting assay (reference value: 58.3 CFU)", "format": "functional"}, "[14]": {"test_system": "RAW264.7", "assay": "Antiinflammatory activity in mouse RAW264.7 cells assessed as inhibition of LPS-induced NO production at 10 ug/mL after 24 hrs by spectrophotometric analysis relative to control", "format": "functional", "conditions": "RAW264.7, 24 h", "in_short": "(§4)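 RAW 264.7 cells (1 × 10^7) in RPMI-1640 with 10% FBS and penicillin/streptomycin were treated with peptide (2.5, 5, 10, 20 µg/mL) with or without LPS (E. coli 055:B5, 100 ng/mL) for 24 h. Medium nitrite was measured with Griess reagent at A540 against a NaNO2 standard curve. Control was LPS alone. Mean ± SEM of three separate experiments.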"}, "[15]": {"test_system": "Staphylococcus aureus", "assay": "Antibacterial activity against Staphylococcus aureus ATCC 2592 treated with CaCl2 after 16 hrs by broth dilution method", "format": "functional", "conditions": "ATCC 2592, 16 h", "in_short": "as §1"}, "[16]": {"test_system": "Escherichia coli", "assay": "Bactericidal activity against Escherichia coli ATCC 25922 at 10 times MIC after 20 mins by colony counting assay (reference value: 79.3 CFU)", "format": "functional"}, "[17]": {"test_system": "Lipopolysaccharide (LPS)", "assay": "Binding affinity to Escherichia coli 055:B5 lipopolysaccharide by NMR titration assay", "in_short": "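2D TOCSY NMR titration: peptide 2.5 mM in 95% H2O/TFE-d3 (6:4, v/v) with 5% D2O, pH 6.2, 25 °C, alone or with LPS from E. coli 055:B5 (2.5 mM : 1 µg and 2.5 mM : 5 µg). Readout is the ratio of amide proton peak heights, free versus LPS-bound, per residue.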"}, "[18]": {"test_system": "Escherichia coli", "assay": "Antibacterial activity against Escherichia coli ATCC 25922 treated with water after 16 hrs by broth dilution method", "format": "functional", "conditions": "ATCC 25922, 16 h", "in_short": "as §1"}, "[19]": {"test_system": "Escherichia coli", "assay": "Antibacterial activity against Escherichia coli ATCC 25922 treated with PBS after 16 hrs by broth dilution method", "format": "functional", "conditions": "ATCC 25922, 16 h", "in_short": "as §1"}, "[20]": {"test_system": "Candida albicans", "assay": "Antifungal activity against Candida albicans ATCC 2002 treated with water after 16 hrs by broth dilution method", "format": "functional", "conditions": "ATCC 2002, 16 h", "in_short": "as §1"}, "[21]": {"test_system": "Escherichia coli", "assay": "Bactericidal activity against Escherichia coli ATCC 25922 at 5 times MIC after 40 mins by colony counting assay (reference value: 131.7 CFU)", "format": "functional"}, "[22]": {"test_system": "RAW264.7", "assay": "Antiinflammatory activity in mouse RAW264.7 cells assessed as inhibition of LPS-induced NO production at 5 ug/mL after 24 hrs by spectrophotometric analysis relative to control", "format": "functional", "conditions": "RAW264.7, 24 h", "in_short": "as §4"}, "[23]": {"test_system": "Escherichia coli", "assay": "Antibacterial activity against Escherichia coli 08A852 assessed as cell swelling after 30 mins by scanning electron microscopic analysis", "format": "functional, organism-based", "in_short": "as §3"}, "[24]": {"test_system": "Candida albicans", "assay": "Antifungal activity against Candida albicans ATCC 2002 treated with NaCl after 16 hrs by broth dilution method", "format": "functional", "conditions": "ATCC 2002, 16 h", "in_short": "as §1"}, "[25]": {"test_system": "RAW264.7", "assay": "Antiinflammatory activity in mouse RAW264.7 cells assessed as inhibition of LPS-induced IL6 production at 20 ug/mL after 24 hrs by ELISA relative to control", "format": "functional", "conditions": "RAW264.7, 24 h", "in_short": "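RAW 264.7 cells (2 × 10^5) were plated and allowed to adhere. They were given peptide (2.5, 5, 10, 20 µg/mL) with or without LPS (E. coli 055:B5, 20 ng/mL) for 24 h. Supernatant TNF-α, IL-6 and MCP-1 were measured by ELISA at A450. Controls were LPS alone and untreated cells. Mean ± SEM of three separate experiments.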"}, "[26]": {"test_system": "Escherichia coli", "assay": "Bactericidal activity against Escherichia coli ATCC 25922 at MIC after 40 mins by colony counting assay (reference value: 131.7 CFU)", "format": "functional"}}, "note": "Activity calls are given as the source filed them. No cut-off for these calls is given here. Bridge positions count the residues as written; N and C are the ends. Peptide text beside a SMILES is read from it."}
{"smiles": "CC[C@H](C)[C@H](NC(=O)[C@H](Cc1cnc[nH]1)NC(=O)[C@H](CO)NC(=O)[C@@H](NC(=O)[C@@H](NC(=O)[C@@H](NC(=O)[C@@H](NC(=O)[C@H](CCCNC(=N)N)NC(=O)[C@H](CC(C)C)NC(=O)[C@H](CCCCN)NC(=O)[C@H](CCC(=O)O)NC(=O)[C@H](CCCCN)NC(=O)[C@H](CC(C)C)NC(=O)[C@H](CCCCN)NC(=O)[C@@H]1CSSC[C@H](NC(=O)[C@H](CCCCN)NC(=O)[C@@H](N)CCCNC(=N)N)C(=O)N[C@@H](CC(N)=O)C(=O)N[C@@H](Cc2ccccc2)C(=O)N[C@@H](CC(C)C)C(=O)N1)[C@@H](C)O)C(C)C)[C@@H](C)CC)[C@@H](C)O)C(=O)N[C@@H](CC(=O)O)C(=O)N[C@@H](CCCCN)C(=O)N[C@H](C(=O)N[C@@H](CC(C)C)C(=O)N[C@@H](CCCNC(=N)N)C(=O)N1CCC[C@H]1C(=O)N[C@@H](CCC(N)=O)C(=O)NCC(=O)O)C(C)C", "note": "(H-RKCNFLCKLKEKLRTVITSHIDKVLRPQG-OH; disulfide 3-7)", "values": [{"measurement": "MIC", "setting": "[1]", "result": 4.69, "unit": "µg/mL"}, {"measurement": "inhibition at 20 µg/mL", "setting": "[2]", "result": 74, "unit": "%"}, {"measurement": "MIC", "setting": "[3]", "result": 75, "unit": "µg/mL"}, {"measurement": "Activity", "setting": "[4]", "result": "Active"}, {"measurement": "MIC", "setting": "[5]", "result": 18.8, "unit": "µg/mL"}, {"measurement": "inhibition", "setting": "[6]", "result": "Dose-dependent effect"}, {"measurement": "hemolysis at 0.5 h, 25 ug/mL", "setting": "[7]", "result": 3.5, "unit": "%"}, {"measurement": "CFU", "setting": "[8]", "result": 0}, {"measurement": "MIC", "setting": "[9]", "result": 18.8, "unit": "µg/mL"}, {"measurement": "inhibition", "setting": "[10]", "result": "Active"}, {"measurement": "CFU", "setting": "[11]", "result": 11.3}, {"measurement": "CFU", "setting": "[12]", "result": 11.3}, {"measurement": "CFU", "setting": "[13]", "result": 0}, {"measurement": "inhibition at 10 µg/mL", "setting": "[14]", "result": 50, "unit": "%"}, {"measurement": "MIC", "setting": "[15]", "result": 4.69, "unit": "µg/mL"}, {"measurement": "CFU", "setting": "[16]", "result": 0}, {"measurement": "Activity", "setting": "[17]", "result": "Active"}, {"measurement": "MIC", "setting": "[18]", "result": 4.69, "unit": "µg/mL"}, {"measurement": "MIC", "setting": "[19]", "result": 2.35, "unit": "µg/mL"}, {"measurement": "MIC", "setting": "[20]", "result": 4.69, "unit": "µg/mL"}, {"measurement": "CFU", "setting": "[21]", "result": 0}, {"measurement": "inhibition at 5 µg/mL", "setting": "[22]", "result": 30, "unit": "%"}, {"measurement": "Activity", "setting": "[23]", "result": "Active"}, {"measurement": "MIC", "setting": "[24]", "result": 2.35, "unit": "µg/mL"}, {"measurement": "inhibition at 20 µg/mL", "setting": "[25]", "result": 86, "unit": "%"}, {"measurement": "CFU", "setting": "[26]", "result": 0}]}
